In general, IC50 refers to the concentration needed to halve the response being measured.

The values that follow come from ChEMBL document CHEMBL4680109, “A road map for prioritizing warheads for cysteine targeting covalent inhibitors” (Eur J Med Chem, 2018).

The nature of assay [1]: Inhibition of Escherichia coli MurA using UNAG and PEP as substrate preincubated for 30 mins in presence of UNAG followed by PEP addition and measured after 15 mins by malachite green colorimetric assay. The method in brief: (§1)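 IC50 from MurA (E. coli or S. aureus) residual activities at seven compound concentrations. Conditions: 30 min preincubation with UNAG at 37 °C, then PEP, 15 min at 37 °C, in 50 mM Hepes pH 7.8, 0.005% Triton X-114 and 5% DMSO. Malachite green read at 650 nm. Values are means of duplicates.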

Assay [2] relates to Escherichia coli. The assay can be described thus: Inhibition of Escherichia coli MurA assessed as residual activity at 100 uM using UNAG and PEP as substrate preincubated for 30 mins in presence of UNAG followed by PEP addition and measured after 15 mins by malachite green colorimetric assay relative to control. The settings on record: time 45.0 min.
The target in assay [3] is Cathepsin B (Homo sapiens) (UniProt P07858). The assay can be described thus: Inhibition of recombinant cathepsin B (unknown origin) exopeptidase activity expressed in Escherichia coli assessed as residual activity at 100 uM using Abz-GIVRAK(Dnp)-OH as substrate preincubated for 30 mins under shaking in presence of 5 mM cysteine followed by substrate addition relative to control.

Assay [4] can be described thus: Inhibition of recombinant cathepsin X (unknown origin) expressed in Pichia pastoris assessed as residual activity at 100 uM using Abz-Fek(Dnp)-OH as substrate preincubated for 30 mins under shaking in presence of 5 mM cysteine followed by substrate addition relative to control. The settings on record: Homo sapiens.
Assay [5] has as its target Cathepsin B (Homo sapiens) (UniProt P07858). In words: Inhibition of recombinant cathepsin B (unknown origin) endopeptidase activity expressed in Escherichia coli assessed as residual activity at 100 uM using Z-RR-AMC as substrate preincubated for 30 mins under shaking in presence of 5 mM cysteine followed by substrate addition relative to control.
Assay [6] deals with Escherichia coli. In words: Inhibition of Escherichia coli MurA assessed as residual activity at 100 uM using UNAG and PEP as substrate preincubated for 30 mins in presence of UNAG followed by PEP addition and measured after 15 mins in presence of 5 mM cysteine by malachite green colorimetric assay relative to control. The settings on record: time 45.0 min. The method in brief: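 MurA from E. coli, with the enzyme diluted in Hepes pH 7.8 containing cysteine (15 mM in buffer, giving 5 mM in incubation). Preincubated with UNAG and compound for 30 min at 37 °C, then PEP added and reacted 15 min at 37 °C. Phosphate read by malachite green at 650 nm. Duplicates; residual activity is versus DMSO control.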

The nature of assay [7]: Inhibition of Staphylococcus aureus MurA expressed in Escherichia coli using UNAG and PEP as substrate preincubated for 30 mins in presence of UNAG followed by PEP addition and measured after 15 mins by malachite green colorimetric assay. A digest of the protocol:
as §1

The next assay deals with Staphylococcus aureus. In words: Inhibition of Staphylococcus aureus MurA expressed in Escherichia coli assessed as residual activity at 100 uM using UNAG and PEP as substrate preincubated for 30 mins in presence of UNAG followed by PEP addition and measured after 15 mins by malachite green colorimetric assay relative to control. The settings on record: time 45.0 min.
Assay [8] has as its system Escherichia coli. The assay can be described thus: Inhibition of Escherichia coli MurA assessed as residual activity at 25 uM using UNAG and PEP as substrate preincubated for 30 mins in presence of UNAG followed by PEP addition and measured after 15 mins by malachite green colorimetric assay relative to control.
For assay [9], the system named is Escherichia coli. In words: Inhibition of Escherichia coli MurA assessed as residual activity at 1 mM using UNAG and PEP as substrate preincubated for 30 mins in presence of UNAG followed by PEP addition and measured after 15 mins by malachite green colorimetric assay relative to control. As to conditions: time 45.0 min.

Structures can show the parent of a compound that is named as a salt.

For the compound `FC(F)(F)c1cccc(N=C=S)c1`, the values for the IC50 in [1] and in assay [7] were 28 µM and 53 µM, respectively. For the same compound, the Activity came out at 3% in the assay on Escherichia coli [2]; 97% in assay [3]; 87% in [4]; 100% in assay [5]; 99% with Escherichia coli [6]; 9% in the assay on Staphylococcus aureus.
`O=C1C=CC(=O)N1C1CCCCC1`: the IC50 was found to be 0.554 µM in [1] and 0.652 µM in assay [7]. In addition, the Activity with Escherichia coli [8] was determined as 85%; in the assay on Escherichia coli [2], 1%; in assay [3] it was 89%; in [4], 96%; in [5], 96%; with Escherichia coli [6], 100%. Further, the Activity in the assay with Staphylococcus aureus is 0.3%.
For the compound `C/C=C/C#N`, the Activity in the assay on Escherichia coli [2] worked out at 100%; in assay [3], 87%; in assay [4], 90%; in [5] it was 100%; with Escherichia coli [6] it was 100%; in the assay on Staphylococcus aureus it was 97%.
In the case of `CCOC(=O)C#Cc1ccccc1`, the Activity with Escherichia coli [2] is 75%; in assay [3], 70%; in [4], 92%; in assay [5] it was 85%; in the assay with Escherichia coli [6], 99%; in the assay on Staphylococcus aureus, 67%.
Take `O=C(CBr)c1ccccc1`: the Activity stood at 2% in the assay with Escherichia coli [2]; 27% in [3]; 75% in assay [4]; 83% in assay [5]; 94% in the assay with Escherichia coli [6]; 7% with Staphylococcus aureus.
As to `COc1ccccc1C(=O)CBr`, the 50% inhibitory concentration (IC50) amounted to 0.384 µM in assay [1] and 1.82 µM in [7]. For the same compound, the Activity in the assay on Escherichia coli [2] came to 3%; in assay [3], 55%; in [4] it was 74%; in assay [5], 90%; in the assay on Escherichia coli [6], 100%; in the assay with Staphylococcus aureus, 4%.
Take `O=C(CCl)N1CCC(Cc2ccccc2)CC1`: the Activity was determined as 78% in [5], 99% in the assay on Escherichia coli [6] and 55% in the assay on Staphylococcus aureus.
For the compound `O=C(CCl)Nc1ccccc1`, the Activity in the assay on Escherichia coli [2] was found to be 100%; in assay [3], 88%; in assay [4], 99%; in assay [5] it was 100%; in the assay with Escherichia coli [6] it was 95%; in the assay with Staphylococcus aureus, 59%.
Regarding `S=C=NCc1ccccc1` [BENZYL ISOTHIOCYANATE], the 50% inhibitory concentration (IC50) in assay [1] was 3.7 µM. For the same compound, the Activity in the assay with Escherichia coli [2] was 3%; in assay [3], 18%; in assay [4], 22%; in [5], 75%; in the assay on Escherichia coli [6], 100%; in the assay on Staphylococcus aureus, 41%.
With `COc1cc(NC(=O)CCl)cc(OC)c1`, the Activity in the assay with Escherichia coli [2] was 61%; in [3], 87%; in assay [4] it was 84%; in assay [5], 90%; in the assay on Escherichia coli [6], 96%; in the assay with Staphylococcus aureus, 52%.
Take `COC(=O)/C=C/C(=O)OC` [DIMETHYL FUMARATE]: the Activity came to 88% in the assay with Escherichia coli [9]; 50% in the assay on Escherichia coli [2]; 100% in assay [3]; 89% in [4]; 100% in assay [5]; 90% in the assay with Escherichia coli [6]. Also, the Activity with Staphylococcus aureus came to 82%. Moreover, the half-inhibitory concentration (IC50) in assay [1] stood at 172 µM.
`COc1cc2c(cc1OC)CN(C(=O)CCl)CC2`: the figures for the IC50 in assay [1] and in [7] were 141 µM and 171 µM, respectively. The Activity with Escherichia coli [2] stood at 61%; in assay [4], 97%; with Escherichia coli [6], 98%; in the assay on Staphylococcus aureus, 54%.
Consider `O=C(CCl)Nc1cc(C(F)(F)F)cc(C(F)(F)F)c1`, for which the half-inhibitory concentration (IC50) in assay [1] is 75 µM; in assay [7], 100 µM. Moreover, the Activity in [4] is 96%; in assay [5], 75%; in the assay with Escherichia coli [6] it was 80%; with Staphylococcus aureus, 96%.
Consider `COc1ccc(N=C=S)cc1`, for which, in assay [1], the IC50 came out at 45 µM. Also, the Activity in the assay with Escherichia coli [2] was found to be 33%; in assay [3] it was 99%; in assay [4], 55%; in assay [5], 100%; with Escherichia coli [6], 94%; in the assay with Staphylococcus aureus it was 91%.
Take `O=c1[nH]sc2ccccc12`: the IC50 in [1] was determined as 1.1 µM; in assay [7] it was 0.926 µM. The Activity in the assay on Escherichia coli [2] was determined as 2%; in assay [3], 96%; in assay [4], 100%; in [5] it was 100%; with Escherichia coli [6], 99%; in the assay with Staphylococcus aureus it was 0%.
On to `C[C@@H]1O[C@@H]1P(=O)(O)O`, for which the Activity with Escherichia coli [8] was 3%.
With `N#C/C=C/C(F)(F)F`, the Activity was 100% with Escherichia coli [9]; 47% in the assay on Escherichia coli [2]; 88% in assay [3]; 86% in assay [4]; 100% in assay [5]; 100% with Escherichia coli [6]. For the same compound, the Activity with Staphylococcus aureus was found to be 81%. Besides, the half-maximal inhibitory concentration (IC50) in assay [1] was found to be 95 µM.
For the compound `C=CC(=O)Nc1cc(C(F)(F)F)cc(C(F)(F)F)c1`, the Activity is 86% in the assay on Escherichia coli [9], 92% in assay [4], 100% with Escherichia coli [6] and 72% with Staphylococcus aureus. The IC50 in [1] stood at 164 µM.
Turning to `O=C1C=CC(=O)N1Cc1ccccc1`, the concentration for half-maximal inhibition (IC50) in [1] was 0.565 µM; in assay [7] it was 1.04 µM. Besides, the Activity in the assay with Escherichia coli [2] came out at 2%; in assay [3] it was 87%; in assay [4], 96%; in [5] it was 100%; with Escherichia coli [6] it was 99%; in the assay on Staphylococcus aureus, 0%.
As for `CC#CC(=O)OCC`, the Activity was found to be 82% in the assay with Escherichia coli [2]; 84% in [3]; 96% in [4]; 96% in assay [5]; 100% in the assay with Escherichia coli [6]; 91% in the assay with Staphylococcus aureus.
Turning to `C=CS(=O)(=O)c1ccccc1` [(ETHENYLSULFONYL)BENZENE], the IC50 in assay [1] came out at 15 µM; in assay [7] it was 34 µM. The Activity turned out to be 12% with Escherichia coli [2]; 87% in assay [3]; 93% in assay [4]; 100% in assay [5]; 96% with Escherichia coli [6]; 30% in the assay with Staphylococcus aureus.
Regarding `C/C=N/Nc1cc2ccccc2cn1`, the Activity with Escherichia coli [2] was found to be 99%; in [3], 100%; in [4], 79%; in assay [5], 100%; with Escherichia coli [6], 100%; in the assay with Staphylococcus aureus it was 54%.
Consider `O=C(CCl)c1ccccc1` [PHENACYL CHLORIDE], for which the concentration for half-maximal inhibition (IC50) in assay [1] amounted to 2.25 µM; in assay [7], 3.02 µM. Further, the Activity in the assay on Escherichia coli [2] came to 3%; in assay [3], 34%; in [4] it was 86%; in assay [5], 63%; in the assay on Escherichia coli [6], 93%; in the assay on Staphylococcus aureus it was 7%.
Regarding `Cc1ccc(S)cc1`, the half-maximal inhibitory concentration (IC50) in assay [1] came out at 1.25 µM; in assay [7], 7.83 µM. Besides, the Activity stood at 6% in the assay on Escherichia coli [2]; 67% in assay [3]; 100% in assay [4]; 100% in assay [5]; 94% with Escherichia coli [6]; 23% in the assay on Staphylococcus aureus.
On to `C/C=C/C(=O)OC`, for which the IC50 in [1] was 227 µM. For the same compound, the Activity in the assay with Escherichia coli [2] was 41%; in assay [3], 97%; in assay [4], 84%; in [5] it was 100%; in the assay with Escherichia coli [6], 96%; in the assay with Staphylococcus aureus, 66%.
On to `S=C=Nc1ccccc1` [PHENYLISOTHIOCYANATE], for which the IC50 in assay [1] was 90 µM. Besides, the Activity was found to be 53% with Escherichia coli [2]; 98% in assay [3]; 67% in assay [4]; 100% in assay [5]; 91% in the assay with Escherichia coli [6]; 75% with Staphylococcus aureus.
